# Test results published in ChEMBL document CHEMBL5058577, “EUbOPEN Chemogenomics Library 2 (Multiplex)” (2022).
# Test system: U2OS
# Test: Multiplex assay against U2OS
# Assay type: toxicity, cell-based
# Conditions: human
# Method in brief: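 With compound added, live cells were imaged on a CQ1 microscope at 37°C and 5% CO2; staining with Hoechst33342, BioTracker Green Microtubule Cytoskeleton Dye, MitoTracker Red and Annexin V Alexa Fluor 680 had been done at seeding. The CellPathfinder machine-learning gating scheme split cells into Hoechst high-intensity objects or normal cells, normal cells into healthy, pyknosed or fragmented nuclei, and pyknosed cells into mitotic or apoptotic. The tubulin, mitochondrial-mass and membrane-permeability phenotypes are per cents of healthy-nucleus cells.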
# [1] = 12 h, 1 µM, compound concentration 1 uM, replicate 1
# [2] = 12 h, 1 µM, compound concentration 1 uM, replicate 2
# [3] = 12 h, 10 µM, compound concentration 10 uM, replicate 1
# [4] = 12 h, 10 µM, compound concentration 10 uM, replicate 2
# [5] = 24 h, 1 µM, compound concentration 1 uM, replicate 1
# [6] = 24 h, 1 µM, compound concentration 1 uM, replicate 2
# [7] = 24 h, 10 µM, compound concentration 10 uM, replicate 1
# [8] = 24 h, 10 µM, compound concentration 10 uM, replicate 2
# [9] = 48 h, 1 µM, compound concentration 1 uM, replicate 1
# [10] = 48 h, 1 µM, compound concentration 1 uM, replicate 2
# [11] = 48 h, 10 µM, compound concentration 10 uM, replicate 1
# [12] = 48 h, 10 µM, compound concentration 10 uM, replicate 2
structure (smiles),measurement,setting,value
CN(C)C(=O)Cn1cc(-c2ccc(-c3cncc4ccccc34)cc2)cn1,Population Apoptotic (%),[1],68%
same,Population Fragmented Nuclei (%),[1],22%
same,Population Healthy Nuclei (%),[1],68%
same,Population Hoechst High Intensity Objects (%),[1],3%
same,Population Membrane Permeable-Phenotype (%),[1],8%
same,Population Mitochondria Different-Phenotype (%),[1],4%
same,Population Mitotic Cells (%),[1],31%
same,Population Normal (%),[1],96%
same,Population Pyknosed Nuclei (%),[1],9%
same,Population Tubulin-Different-Phenotype (%),[1],5%
same,Total Cell Count,[1],240
same,Population Apoptotic (%),[2],69%
same,Population Fragmented Nuclei (%),[2],18%
same,Population Healthy Nuclei (%),[2],69%
same,Population Hoechst High Intensity Objects (%),[2],0%
same,Population Membrane Permeable-Phenotype (%),[2],6%
same,Population Mitochondria Different-Phenotype (%),[2],2%
same,Population Mitotic Cells (%),[2],30%
same,Population Normal (%),[2],99%
same,Population Pyknosed Nuclei (%),[2],11%
same,Population Tubulin-Different-Phenotype (%),[2],3%
same,Total Cell Count,[2],110
same,Population Apoptotic (%),[3],66%
same,Population Fragmented Nuclei (%),[3],21%
same,Population Healthy Nuclei (%),[3],67%
same,Population Hoechst High Intensity Objects (%),[3],5%
same,Population Membrane Permeable-Phenotype (%),[3],20%
same,Population Mitochondria Different-Phenotype (%),[3],12%
same,Population Mitotic Cells (%),[3],33%
same,Population Normal (%),[3],94%
same,Population Pyknosed Nuclei (%),[3],10%
same,Population Tubulin-Different-Phenotype (%),[3],14%
same,Total Cell Count,[3],205
same,Population Apoptotic (%),[4],100%
same,Population Fragmented Nuclei (%),[4],18%
same,Population Healthy Nuclei (%),[4],75%
same,Population Hoechst High Intensity Objects (%),[4],3%
same,Population Membrane Permeable-Phenotype (%),[4],22%
same,Population Mitochondria Different-Phenotype (%),[4],19%
same,Population Mitotic Cells (%),[4],0%
same,Population Normal (%),[4],96%
same,Population Pyknosed Nuclei (%),[4],5%
same,Population Tubulin-Different-Phenotype (%),[4],23%
same,Total Cell Count,[4],98
same,Population Apoptotic (%),[5],100%
same,Population Fragmented Nuclei (%),[5],21%
same,Population Healthy Nuclei (%),[5],69%
same,Population Hoechst High Intensity Objects (%),[5],3%
same,Population Membrane Permeable-Phenotype (%),[5],5%
same,Population Mitochondria Different-Phenotype (%),[5],2%
same,Population Mitotic Cells (%),[5],0%
same,Population Normal (%),[5],96%
same,Population Pyknosed Nuclei (%),[5],8%
same,Population Tubulin-Different-Phenotype (%),[5],4%
same,Total Cell Count,[5],278
same,Population Apoptotic (%),[6],90%
same,Population Fragmented Nuclei (%),[6],15%
same,Population Healthy Nuclei (%),[6],76%
same,Population Hoechst High Intensity Objects (%),[6],1%
same,Population Membrane Permeable-Phenotype (%),[6],8%
same,Population Mitochondria Different-Phenotype (%),[6],6%
same,Population Mitotic Cells (%),[6],9%
same,Population Normal (%),[6],98%
same,Total Cell Count,[6],127
same,Population Apoptotic (%),[7],54%
same,Population Fragmented Nuclei (%),[7],25%
same,Population Healthy Nuclei (%),[7],64%
same,Population Hoechst High Intensity Objects (%),[7],3%
same,Population Membrane Permeable-Phenotype (%),[7],19%
same,Population Mitochondria Different-Phenotype (%),[7],9%
same,Population Mitotic Cells (%),[7],45%
same,Population Normal (%),[7],96%
same,Population Pyknosed Nuclei (%),[7],9%
same,Population Tubulin-Different-Phenotype (%),[7],10%
same,Total Cell Count,[7],244
same,Population Apoptotic (%),[8],80%
same,Population Fragmented Nuclei (%),[8],11%
same,Population Healthy Nuclei (%),[8],84%
same,Population Hoechst High Intensity Objects (%),[8],2%
same,Population Membrane Permeable-Phenotype (%),[8],16%
same,Population Mitochondria Different-Phenotype (%),[8],15%
same,Population Mitotic Cells (%),[8],20%
same,Population Normal (%),[8],97%
same,Population Pyknosed Nuclei (%),[8],4%
same,Population Tubulin-Different-Phenotype (%),[8],14%
same,Total Cell Count,[8],110
same,Population Apoptotic (%),[9],87%
same,Population Fragmented Nuclei (%),[9],18%
same,Population Healthy Nuclei (%),[9],69%
same,Population Hoechst High Intensity Objects (%),[9],2%
same,Population Membrane Permeable-Phenotype (%),[9],6%
same,Population Mitochondria Different-Phenotype (%),[9],3%
same,Population Mitotic Cells (%),[9],12%
same,Population Normal (%),[9],97%
same,Population Pyknosed Nuclei (%),[9],12%
same,Population Tubulin-Different-Phenotype (%),[9],4%
same,Total Cell Count,[9],333
same,Population Apoptotic (%),[10],88%
same,Population Fragmented Nuclei (%),[10],20%
same,Population Healthy Nuclei (%),[10],67%
same,Population Hoechst High Intensity Objects (%),[10],3%
same,Population Membrane Permeable-Phenotype (%),[10],12%
same,Population Mitochondria Different-Phenotype (%),[10],9%
same,Population Mitotic Cells (%),[10],11%
same,Population Normal (%),[10],96%
same,Population Pyknosed Nuclei (%),[10],11%
same,Population Tubulin-Different-Phenotype (%),[10],9%
same,Total Cell Count,[10],163
same,Population Apoptotic (%),[11],74%
same,Population Fragmented Nuclei (%),[11],22%
same,Population Healthy Nuclei (%),[11],62%
same,Population Hoechst High Intensity Objects (%),[11],2%
same,Population Membrane Permeable-Phenotype (%),[11],15%
same,Population Mitochondria Different-Phenotype (%),[11],8%
same,Population Mitotic Cells (%),[11],25%
same,Population Normal (%),[11],97%
same,Population Pyknosed Nuclei (%),[11],14%
same,Population Tubulin-Different-Phenotype (%),[11],8%
same,Total Cell Count,[11],302
same,Population Apoptotic (%),[12],92%
same,Population Fragmented Nuclei (%),[12],21%
same,Population Healthy Nuclei (%),[12],68%
same,Population Membrane Permeable-Phenotype (%),[12],20%
same,Population Mitochondria Different-Phenotype (%),[12],14%
same,Population Mitotic Cells (%),[12],7%
same,Population Pyknosed Nuclei (%),[12],9%
same,Population Tubulin-Different-Phenotype (%),[12],16%
same,Total Cell Count,[12],149
